# According to ChEMBL document CHEMBL4373711, “Development of 3,5-Dinitrophenyl-Containing 1,2,4-Triazoles and Their Trifluoromethyl Analogues as Highly Efficient Antitubercular Agents Inhibiting Decaprenylphosphoryl-β-d-ribofuranose 2'-Oxidase” (J Med Chem, 2019):
# The source made the active and inactive calls. The rule behind the calls is not given here.
# Tests used:
# [1] = tested on: Candida albicans; test: Antifungal activity against Candida albicans ATCC 24433 CCM 8320 at highest concentration measured after 24 to 48 hrs by alamar blue dye based broth microdilution assay; assay type: functional, organism-based
# [2] = tested on: Mycobacterium kansasii; test: Antimycobacterial activity against Mycobacterium kansasii CNCTC My 235/80 after 14 days; assay type: functional; conditions: CNCTC My 235/80, 336 h
# Procedure, shortened: (§1)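 Microdilution in Šula's semisynthetic medium; compounds in DMSO at 32–0.03 µM. Inoculum from 1.0 McFarland suspension diluted 10-4. […] Isoniazid and rifampicin as reference drugs.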
# [3] = Selectivity index, ratio of IC50 for human HepG2 cells to MIC>99 for antimycobacterial activity against Mycobacterium kansasii 6509/96 after 14 days; assay type: toxicity; conditions: read-out: Selectivity Index
# [4] = Cytotoxicity against human HepG2 cells assessed as cell viability at 30 uM after 48 hrs by CellTiter 96 aqueous one solution assay relative to control; assay type: cell-based; conditions: read-out: Activity
# Procedure, shortened: (§2)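 HepG2 (DMEM, 10% FBS, 1 mM pyruvate) or A431 (DMEM, 10% FBS) seeded 10,000 cells/well, 24 h at 37 °C, 5% CO2, then 30 µM compound for 48 h. MTS reagent 60 min, absorbance 490 nm, background subtracted; 0.1% DMSO vehicle = 100%, 10% SDS = 0% viability.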
# [5] = Cytotoxicity against human A431 cells assessed as cell viability at 30 uM after 48 hrs by CellTiter 96 aqueous one solution assay relative to control; assay type: cell-based, A-431; conditions: read-out: Activity; procedure, shortened: as §2
# [6] = tested on: Mycobacterium kansasii; test: Antimycobacterial activity against Mycobacterium kansasii 6509/96 after 21 days; assay type: functional; conditions: 6509/96, 504 h; procedure, shortened: as §1
# [7] = Selectivity index, ratio of IC50 for human HepG2 cells to MIC>99 for antimycobacterial activity against Mycobacterium avium CNCTC My 330/88 after 14 days; assay type: toxicity; conditions: read-out: Selectivity Index
# [8] = tested on: Mycobacterium avium; test: Antimycobacterial activity against Mycobacterium avium CNCTC My 330/88 after 14 days; assay type: functional; conditions: CNCTC My 330/88, 336 h
# Procedure, shortened: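 M. avium was tested by microdilution in Šula's semisynthetic medium, with compounds dissolved in DMSO and serially diluted from 1000 down to 1. Inoculum was a 1.0 McFarland suspension diluted 10-5. Plates were incubated at 37 °C and read at 14 and 21 days. […] Isoniazid and rifampicin served as standards.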
# [9] = tested on: Mycobacterium kansasii; test: Antimycobacterial activity against Mycobacterium kansasii 6509/96 after 14 days; assay type: functional; conditions: 6509/96, 336 h; procedure, shortened: as §1
# [10] = tested on: HepG2; test: Cytotoxicity against human HepG2 cells assessed as reduction in cell viability after 48 hrs by CellTiter 96 aqueous one solution assay; assay type: cell-based; conditions: HepG2, 48 h
# [11] = tested on: Mycobacterium tuberculosis; test: Antimycobacterial activity against XDR Mycobacterium tuberculosis Praha 131 after 21 days; assay type: functional; conditions: Praha 131, 504 h
# Procedure, shortened: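 M. tuberculosis strains (H37Rv and clinical MDR/XDR isolates) tested by microdilution in Šula's semisynthetic medium. Compounds were dissolved in DMSO and tested at 32 to 0.03 µM in twofold steps. Inoculum was a 1.0 McFarland suspension diluted 10-3. Plates were incubated at 37 °C and read at 14 and 21 days.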
# [12] = tested on: Staphylococcus epidermidis; test: Antibacterial activity against Staphylococcus epidermidis at highest concentration measured after 24 to 48 hrs by alamar blue dye based broth microdilution assay; assay type: functional, organism-based
# [13] = tested on: Mycobacterium kansasii; test: Antimycobacterial activity against Mycobacterium kansasii 6509/96 after 7 days; assay type: functional; conditions: 6509/96, 168 h; procedure, shortened: as §1
# [14] = tested on: A-431; test: Cytotoxicity against human A431 cells assessed as reduction in cell viability after 48 hrs by CellTiter 96 aqueous one solution assay; assay type: cell-based; conditions: A-431, 48 h
# [15] = tested on: Candida tropicalis; test: Antifungal activity against Candida tropicalis ATCC 750 CCM 8264 at highest concentration measured after 24 to 48 hrs by alamar blue dye based broth microdilution assay; assay type: functional, organism-based
# [16] = tested on: Staphylococcus aureus; test: Antibacterial activity against methicillin-resistant Staphylococcus aureus subsp. aureus ATCC 43300 CCM 4750 at highest concentration measured after 24 to 48 hrs by alamar blue dye based broth microdilution assay; assay type: functional, organism-based
# [17] = tested on: Lichtheimia corymbifera; test: Antifungal activity against Lichtheimia corymbifera CCM 8077 at highest concentration measured after 24 to 48 hrs by alamar blue dye based broth microdilution assay; assay type: functional, organism-based
# [18] = tested on: Serratia marcescens; test: Antibacterial activity against Serratia marcescens at highest concentration measured after 24 to 48 hrs by alamar blue dye based broth microdilution assay; assay type: functional, organism-based
# [19] = Selectivity index, ratio of IC50 for human HepG2 cells to MIC>99 for antimycobacterial activity against XDR Mycobacterium tuberculosis Praha 131 after 14 days; assay type: toxicity; conditions: read-out: Selectivity Index
# Procedure, shortened: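 SI from HepG2 IC50 and M. tuberculosis MIC. HepG2 cells: DMEM + 10% FBS + 1 mM pyruvate, 10,000/well, 48 h treatment, 0.1% DMSO and 10% SDS controls, MTS absorbance at 490 nm.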
# [20] = tested on: Pichia kudriavzevii; test: Antifungal activity against Candida krusei ATCC 6258 CCM8271 at highest concentration measured after 24 to 48 hrs by alamar blue dye based broth microdilution assay; assay type: functional, organism-based
# [21] = tested on: Trichophyton interdigitale; test: Antifungal activity against Trichophyton interdigitale ATCC 9533 CCM 8377 at highest concentration measured after 72 to 120 hrs by alamar blue dye based broth microdilution assay; assay type: functional
# [22] = biological target: T1, Decaprenylphosphoryl-beta-D-ribose oxidase (Mycobacterium tuberculosis (strain ATCC 25618 / H37Rv)) (UniProt P9WJF1); test: Inhibition of DprE1 in Mycobacterium tuberculosis H37Rv assessed as accumulation of trehalose monomycolates at 100 times MIC measured after 24 hrs in presence of [14C]-acetate by TLC-based autoradiography
# T1 sequence (whole entry): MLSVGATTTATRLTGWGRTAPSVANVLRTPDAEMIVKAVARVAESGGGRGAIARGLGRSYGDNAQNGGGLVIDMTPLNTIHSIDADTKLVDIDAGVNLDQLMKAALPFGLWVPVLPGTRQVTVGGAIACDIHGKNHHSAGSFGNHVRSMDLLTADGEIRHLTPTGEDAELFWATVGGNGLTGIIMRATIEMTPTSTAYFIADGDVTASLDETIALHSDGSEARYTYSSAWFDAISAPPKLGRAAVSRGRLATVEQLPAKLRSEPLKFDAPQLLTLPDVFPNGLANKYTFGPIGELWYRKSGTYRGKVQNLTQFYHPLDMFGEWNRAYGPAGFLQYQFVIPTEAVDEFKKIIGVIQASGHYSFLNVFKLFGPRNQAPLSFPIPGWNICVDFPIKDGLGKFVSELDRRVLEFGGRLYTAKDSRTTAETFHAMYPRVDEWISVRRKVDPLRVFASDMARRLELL
# Procedure, shortened: (§3)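 M. tuberculosis H37Rv cultures were exposed to compound at final 10× or 100× MIC, or to DMSO, together with [14C]-acetate at 1 µCi/ml final. After 24 h, lipids were extracted in CHCl3/CH3OH (2:1) for 2 h at 65 °C and given two Folch washes. Extracts were run on TLC in CHCl3/CH3OH/H2O (20:4:0.5), then autoradiographed for 7 days at -80 °C.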
# [23] = biological target: T1, Decaprenylphosphoryl-beta-D-ribose oxidase (Mycobacterium tuberculosis (strain ATCC 25618 / H37Rv)); test: Inhibition of DprE1 in Mycobacterium tuberculosis H37Rv assessed as accumulation of trehalose dimycolates at 100 times MIC measured after 24 hrs in presence of [14C]-acetate by TLC-based autoradiography; procedure, shortened: as §3
Compound,Activity [1],MIC99 [2] [µM],"viability at 48 h, 30 µM [4] [%]","viability at 48 h, 30 µM [5] [%]",MIC99 [6] [µM],MIC99 [8] [µM],MIC99 [9] [µM],IC50 [10] [µM],MIC99 [11] [µM],Activity [12],MIC99 [13] [µM],IC50 [14] [µM],Activity [15],Activity [16],Activity [17],Activity [18],Activity [20],Activity [21],inhibition [22],inhibition [23],further results
O=[N+]([O-])c1cc(-c2nnc(SCc3ccccc3)n2Cc2ccccc2)cc(C(F)(F)F)c1,inactive,0.03,18,37,0.03,250,0.03,21.5,0.06,inactive,0.03,10.1,inactive,inactive,inactive,inactive,inactive,inactive,–,–,selectivity ratio at 336 h [3]: > 100; selectivity ratio at 336 h [7]: > 100; selectivity ratio at 336 h [19]: > 100
COc1ccc(CSc2nnc(-c3cc([N+](=O)[O-])cc(C(F)(F)F)c3)n2Cc2ccccc2)cc1,inactive,0.5,86,74,1,250,1,> 30,1,inactive,0.5,> 30,inactive,inactive,inactive,inactive,inactive,inactive,–,–,–
COc1ccc(Cn2c(SCc3cc([N+](=O)[O-])cc([N+](=O)[O-])c3)nnc2-c2ccccc2)cc1,inactive,2,133,127,–,250,–,> 30,4,inactive,–,> 30,inactive,inactive,inactive,inactive,inactive,inactive,inactive,inactive,–
O=[N+]([O-])c1cc(-c2nnc(SCc3ccccc3)n2Cc2ccccc2)cc([N+](=O)[O-])c1,inactive,0.03,106,111,0.03,125,0.03,> 30,0.03,inactive,0.03,> 30,inactive,inactive,inactive,inactive,inactive,inactive,Active,Active,–
COc1ccc(CSc2nnc(-c3cc([N+](=O)[O-])cc([N+](=O)[O-])c3)n2Cc2ccccc2)cc1,inactive,0.03,104,92,0.03,62,0.03,> 30,0.03,inactive,0.03,> 30,inactive,inactive,inactive,inactive,inactive,inactive,Active,Active,–
CCCCCCn1c(SCc2cc([N+](=O)[O-])cc([N+](=O)[O-])c2)nnc1-c1ccccc1,inactive,1,–,–,2,250,2,–,4,inactive,1,–,inactive,inactive,inactive,inactive,inactive,inactive,inactive,inactive,–
